The values that follow come from ChEMBL document CHEMBL1152709, “Tricyclic HIV integrase inhibitors: VI. SAR studies of 'benzyl flipped' C3-substituted pyrroloquinolines” (Bioorg Med Chem Lett, 2009).

Series [1] relates to Human immunodeficiency virus 1. The experiment in a line: Antiviral activity against HIV1 3B infected in human MT2 cells after 5 days by cell-titer assay in presence of 10% FBS. The series is classed as functional, organism-based. The following applies: Human immunodeficiency virus 1, 3B, MT2, 120 h. The method, boiled down: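 MT-2 cells infected with HIV-1 IIIB (m.o.i. 0.01, 3 h), then about 1.5 × 10⁴ cells per well added to 9 concentrations of 5-fold serially diluted drug in triplicate, in culture medium with 10% FBS. Incubated 5 days at 37 °C. Viability read by CellTiter-Glo chemiluminescence after 10 min lysis at room temperature. Values are means of at least two experiments.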

In series [2] the target is Human immunodeficiency virus type 1 integrase (Human immunodeficiency virus 1, UniProt Q7ZJM1). The experiment in a line: Inhibition of HIV1 HXB2 integrase strand transfer activity by microtiter assay. The method, boiled down:
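Strand transfer measured in a microtiter format using DIG-tagged target DNA, detected with anti-DIG antibody–horseradish peroxidase conjugate. IC50 reported in nM as the mean of at least two experiments.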

Series [3] can be described thus: Oral bioavailability in rat at pH 2.2. Type of series: ADME, organism-based. To be noted: in vivo. In short, it runs like this: (§1)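 Oral dosing of parent compound as a solution in EtOH, PG, PEG400 and citric acid at pH 2.2, alongside an i.v. group (pH 3.3). F (%) was calculated from p.o. versus i.v. AUC. Values are the mean of three animals per study.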
Series [4] in a line: Half life in iv dosed dog at pH 3.3. The series is classed as ADME, organism-based, Canis lupus familiaris. The following applies: in vivo. In short, it runs like this: (§2)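 Parent compound given i.v. as a solution in EtOH, PG, PEG400 and citric acid at pH 3.3. Total body clearance and T½ were derived from the i.v. group. Values are the mean of three animals per study.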
The test system of series [5] is Human immunodeficiency virus 1. The experiment in a line: Antiviral activity against HIV1 3B infected in human MT2 cells after 5 days by cell-titer method in presence of human serum albumin and alpha1-acid glycoprotein. The following applies: Human immunodeficiency virus 1, 3B, MT2, 120 h. The series is classed as functional, organism-based. The method, boiled down: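 Same MT-2/HIV-1 IIIB assay (m.o.i. 0.01, 5 days at 37 °C, CellTiter-Glo read-out), run in 10% FBS with or without HSA (35 mg/ml) or α1-AGP (1.5 mg/ml). The combined-protein (serum-adjusted) EC₅₀ was calculated from the EC₅₀ values with each protein alone, using an equation derived from competitive binding assumptions.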

The nature of series [6]: Oral bioavailability in dog at pH 2.2. The following applies: in vivo. Type of series: ADME, organism-based, Canis lupus familiaris. In short, it runs like this: as §1
Series [7] can be described thus: Clearance in iv dosed dog at pH 3.3. Type of series: ADME, organism-based, Canis lupus familiaris. To be noted: in vivo. In short, it runs like this: as §2
Series [8] in a line: Clearance in iv dosed rat at pH 3.3. Type of series: ADME, organism-based. To be noted: in vivo. In short, it runs like this:
as §2

A short description of series [9]: Half life in iv dosed rat at pH 3.3. Type of series: ADME, organism-based. The following applies: in vivo. The method, boiled down: as §2

Sequence of Human immunodeficiency virus type 1 integrase (Q7ZJM1 whole entry): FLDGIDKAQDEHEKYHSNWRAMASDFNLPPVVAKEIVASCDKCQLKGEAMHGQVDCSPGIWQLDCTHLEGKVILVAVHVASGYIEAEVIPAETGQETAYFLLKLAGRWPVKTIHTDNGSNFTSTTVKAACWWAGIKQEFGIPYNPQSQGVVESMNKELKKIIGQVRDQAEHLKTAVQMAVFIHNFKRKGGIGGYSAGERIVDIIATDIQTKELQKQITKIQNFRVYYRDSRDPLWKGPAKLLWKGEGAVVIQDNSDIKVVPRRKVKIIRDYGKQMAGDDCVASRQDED

Usually EC50 stands for the concentration needed to bring the measured effect to its halfway point. Broadly, the IC50 is the concentration needed to halve the response being measured. With `COc1c2c(c(O)c3ncc(Cc4ccc(F)cc4)cc13)C(=O)N(Cc1ccc(F)cc1)C2`, the 50% effective concentration (EC50) in [1] is 105 nM. The molecule further returned an IC50 in series [2] of 600 nM.

Broadly, the bioavailability is dose-corrected exposure relative to a reference, in per cent. Broadly, the half-life is the time needed for the level to fall by half in the phase considered. For orientation: clearance means the volume of plasma or blood freed of the substance per unit of time. Regarding `CN1Cc2c(c(O)c3ncc(Cc4ccc(F)cc4)cc3c2N(C)S(C)(=O)=O)C1=O`, the values for the 50% effective concentration (EC50) in series [1] and in series [5] were 2 nM and 7 nM, respectively. Besides, the bioavailability in series [3] turned out to be 12%; in series [6], 47%. In addition, the half-life in series [4] was 4.4 h; in series [9] it was 0.4 h. Also, the clearance in [7] is 2.17 mL/min/kg; in [8] it was 8.17 mL/min/kg. Besides, half-maximal inhibition in series [2] (IC50) required 80 nM.

Consider `COc1c2c(c(O)c3ncc(Cc4ccc(F)cc4)cc13)C(=O)N(C)C2`, for which the concentration for a half-maximal effect (EC50) in series [1] amounted to 20 nM. This molecule also displayed an IC50 in series [2] of 100 nM.

Take `COc1c2c(c(O)c3ncc(Cc4ccc(F)cc4)cc13)C(=O)NC2`: the concentration for a half-maximal effect (EC50) in series [1] came out at 16 nM; in series [5], 27 nM. This molecule gave an IC50 in [2] of 14 nM.

Turning to `CN1Cc2c(c(O)c3ncc(Cc4ccc(F)c(Cl)c4)cc3c2N(C)S(C)(=O)=O)C1=O`, the EC50 in [1] amounted to 1.1 nM; in series [5], 35 nM. Also, the bioavailability came out at 11% in series [3] and 60% in series [6]. Also, the half-life in series [4] was 8.8 h; in [9], 1.7 h. The clearance in series [7] is 2 mL/min/kg; in series [8], 3.67 mL/min/kg. Moreover, the IC50 in series [2] turned out to be 265 nM.
